According to ChEMBL document CHEMBL3526015, “Metabolism of the c-Fos/activator protein-1 inhibitor T-5224 by multiple human UDP-glucuronosyltransferase isoforms” (Drug Metab Dispos, 2011):

Assays:
Assay type in all cases: ADME
[1] = target: T1, UDP-glucuronosyltransferase 1A3 (Homo sapiens, UniProt P35503); assay: Drug metabolism assessed as human UGT1A3-mediated T-5224 hydroxyl O-glucuronide formation at 5 to 50 uM after 60 mins in presence of UDP-glucuronic acid by HPLC method; settings: recombinant enzyme, 1 h
T1 sequence (P35503 whole entry): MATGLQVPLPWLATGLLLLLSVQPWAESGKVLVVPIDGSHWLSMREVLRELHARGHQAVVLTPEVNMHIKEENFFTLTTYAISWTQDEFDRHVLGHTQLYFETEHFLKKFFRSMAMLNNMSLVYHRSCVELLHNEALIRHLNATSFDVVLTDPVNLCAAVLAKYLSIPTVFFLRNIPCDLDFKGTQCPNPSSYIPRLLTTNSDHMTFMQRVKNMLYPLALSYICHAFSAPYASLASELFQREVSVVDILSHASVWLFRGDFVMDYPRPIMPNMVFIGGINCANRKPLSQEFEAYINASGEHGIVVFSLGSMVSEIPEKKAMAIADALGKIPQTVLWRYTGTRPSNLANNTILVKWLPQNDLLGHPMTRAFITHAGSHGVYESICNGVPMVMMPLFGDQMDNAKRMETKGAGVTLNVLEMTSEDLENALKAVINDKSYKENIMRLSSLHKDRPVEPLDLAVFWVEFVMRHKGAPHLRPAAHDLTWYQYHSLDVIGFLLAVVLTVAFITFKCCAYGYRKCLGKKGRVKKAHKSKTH

[2] = target: T2, UDP-glucuronosyltransferase 1A1 (Homo sapiens, UniProt P22309); assay: Drug metabolism assessed as human UGT1A1-mediated T-5224 hydroxyl O-glucuronide formation at 10 uM […] in presence of beta-estradiol by HPLC method; settings: recombinant enzyme
T2 sequence (P22309 whole entry): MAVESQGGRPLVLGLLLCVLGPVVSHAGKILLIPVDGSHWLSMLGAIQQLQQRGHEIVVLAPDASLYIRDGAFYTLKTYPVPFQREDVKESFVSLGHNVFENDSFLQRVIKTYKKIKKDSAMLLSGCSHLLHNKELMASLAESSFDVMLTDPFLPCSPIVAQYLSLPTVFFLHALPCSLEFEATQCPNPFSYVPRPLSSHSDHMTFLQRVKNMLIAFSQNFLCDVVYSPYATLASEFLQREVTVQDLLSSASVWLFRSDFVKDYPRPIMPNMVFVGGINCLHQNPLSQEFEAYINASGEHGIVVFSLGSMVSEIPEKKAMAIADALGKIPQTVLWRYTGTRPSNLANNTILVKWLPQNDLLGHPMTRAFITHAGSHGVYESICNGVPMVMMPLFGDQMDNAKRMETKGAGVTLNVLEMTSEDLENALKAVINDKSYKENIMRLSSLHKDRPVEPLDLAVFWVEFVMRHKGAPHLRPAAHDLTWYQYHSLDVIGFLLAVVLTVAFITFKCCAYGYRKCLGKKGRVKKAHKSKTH
In short: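 Pooled human liver microsomes or recombinant UGT1A1 were incubated with 10 μM T-5224, 2 mM UDPGA and β-estradiol at 0–500 μM (2% DMSO), in Tris-HCl/MgCl2/alamethicin buffer. Incubation was 10 min (liver microsomes) or 60 min (UGT1A1) at 37°C. G2/G3 were read by HPLC at 290 nm, as mean ± SD, n = 3.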

Cytochrome P450 3A4 = Cytochrome P450 3A4 (Homo sapiens, UniProt P08684); assay: Drug metabolism assessed as human CYP3A4-mediated metabolite formation at 2 uM after 30 mins by HPLC method; settings: recombinant enzyme, 0.5 h
In short: (§1)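 Each recombinant human P450 was used at 50 pmol/mL with an NADPH-generating system and 2 μM 14C-T-5224 (0.5% DMSO final). Buffer was 100 mM Tris-HCl pH 7.5, except 100 mM potassium phosphate pH 7.4 for CYP2A6 and CYP2C9*1. Incubation ran 30 min at 37°C and was stopped with acetonitrile/methanol. Radioactive metabolite peaks were detected by C18 HPLC.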

Cytochrome P450 2A6 = target: T3, Cytochrome P450 2A6 (Homo sapiens, UniProt P11509); assay: Drug metabolism assessed as human CYP2A6-mediated metabolite formation at 2 uM after 30 mins by HPLC method; settings: recombinant enzyme, 0.5 h; in short: as §1
T3 sequence (P11509 whole entry): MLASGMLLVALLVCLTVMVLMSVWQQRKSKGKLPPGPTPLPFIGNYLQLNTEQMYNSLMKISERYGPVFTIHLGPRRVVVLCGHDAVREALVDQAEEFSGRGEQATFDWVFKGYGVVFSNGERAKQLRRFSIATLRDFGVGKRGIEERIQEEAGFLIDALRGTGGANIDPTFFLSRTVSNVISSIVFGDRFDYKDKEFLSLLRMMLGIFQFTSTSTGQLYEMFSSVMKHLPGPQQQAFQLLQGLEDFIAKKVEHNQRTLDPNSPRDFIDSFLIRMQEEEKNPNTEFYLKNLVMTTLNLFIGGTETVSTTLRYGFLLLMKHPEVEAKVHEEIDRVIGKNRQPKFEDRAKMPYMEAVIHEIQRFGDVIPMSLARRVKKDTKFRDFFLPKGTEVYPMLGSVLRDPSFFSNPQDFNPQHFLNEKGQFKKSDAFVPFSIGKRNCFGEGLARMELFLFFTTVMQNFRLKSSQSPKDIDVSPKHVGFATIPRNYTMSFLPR

Liver microsome = assay: Drug metabolism in human liver microsomes assessed as T-5224 acyl O-glucuronide formation after 10 to 60 mins by HPLC method
In short: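 Pooled liver microsomes (0.5 mg/mL) were incubated 10 min. Pooled intestinal microsomes (0.25 mg/mL) ran 10 min at T-5224 10–50 μM and 20 min at 1–5 μM. Buffer was 50 mM Tris-HCl pH 7.5 with 8 mM MgCl2, alamethicin and 2 mM UDPGA, at 37°C, in triplicate. Glucuronides G2/G3 were read by HPLC at 290 nm and fitted for Vmax/Km.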

[3] = target: T4, UDP-glucuronosyltransferase 1A8 (Homo sapiens, UniProt Q9HAW9); assay: Drug metabolism assessed as human UGT1A8-mediated T-5224 hydroxyl O-glucuronide formation at 5 to 50 uM after 60 mins in presence of UDP-glucuronic acid by HPLC method; settings: recombinant enzyme, 1 h
T4 sequence (Q9HAW9 whole entry): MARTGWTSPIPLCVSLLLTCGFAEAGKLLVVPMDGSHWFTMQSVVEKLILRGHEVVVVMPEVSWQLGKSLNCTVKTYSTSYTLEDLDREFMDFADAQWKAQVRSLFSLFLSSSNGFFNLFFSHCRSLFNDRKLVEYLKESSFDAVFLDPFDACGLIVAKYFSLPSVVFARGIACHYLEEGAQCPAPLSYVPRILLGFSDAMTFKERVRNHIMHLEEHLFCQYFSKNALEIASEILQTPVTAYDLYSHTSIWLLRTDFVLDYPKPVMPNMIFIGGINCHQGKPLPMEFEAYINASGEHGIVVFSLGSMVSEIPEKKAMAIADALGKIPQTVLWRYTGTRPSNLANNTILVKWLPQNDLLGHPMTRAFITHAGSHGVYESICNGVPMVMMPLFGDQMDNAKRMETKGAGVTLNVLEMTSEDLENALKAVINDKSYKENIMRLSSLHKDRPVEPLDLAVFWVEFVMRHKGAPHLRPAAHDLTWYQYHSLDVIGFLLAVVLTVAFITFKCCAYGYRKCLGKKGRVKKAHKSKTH

Cytochrome P450 3A4, sequence (P08684 whole entry): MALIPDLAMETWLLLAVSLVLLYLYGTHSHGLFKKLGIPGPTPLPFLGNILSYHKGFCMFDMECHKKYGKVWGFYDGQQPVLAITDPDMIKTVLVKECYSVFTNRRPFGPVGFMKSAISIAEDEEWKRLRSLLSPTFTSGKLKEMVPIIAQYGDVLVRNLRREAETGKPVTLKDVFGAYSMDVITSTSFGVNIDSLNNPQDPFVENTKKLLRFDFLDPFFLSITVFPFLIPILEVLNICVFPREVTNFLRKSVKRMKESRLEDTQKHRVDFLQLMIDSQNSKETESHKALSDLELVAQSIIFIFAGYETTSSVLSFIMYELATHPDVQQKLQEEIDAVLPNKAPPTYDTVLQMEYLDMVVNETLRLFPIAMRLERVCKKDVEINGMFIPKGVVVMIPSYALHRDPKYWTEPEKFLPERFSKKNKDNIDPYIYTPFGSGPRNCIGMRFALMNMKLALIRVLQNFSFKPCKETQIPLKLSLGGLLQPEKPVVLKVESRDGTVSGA

O=C(O)CCc1cc(C(=O)c2ccc(OC3CCCC3)cc2O)ccc1OCc1ccc2c(O)noc2c1
Drug metabolism [1]: metabolite_detected | Drug metabolism [2]: metabolite_detected | Drug metabolism (Cytochrome P450 3A4): metabolite_not_detected | Drug metabolism (Cytochrome P450 2A6): metabolite_not_detected | Km (Liver microsome): 4.93 µM | Drug metabolism [3]: metabolite_detected
